Laboratory results: ChEMBL document CHEMBL4840316, “Structure-based screening for the discovery of 1,2,4-oxadiazoles as promising hits for the development of new anti-inflammatory agents interfering with eicosanoid biosynthesis pathways” (Eur J Med Chem, 2021)

Key:
[1] = system: A549; experiment: Cytotoxicity against human A549 cells assessed as cell viability at 10 uM measured after 48 hrs by MTT assay; type: cell-based; conditions: a549, 48 h
Outline: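 A549 cells in DMEM + 10% FBS, 2 × 10^4 per well, seeded in triplicate. Exposed to 10 µM compound or 0.1% DMSO for 48 h at 37 °C, 5% CO2. MTT added for 1 h, formazan dissolved in DMSO, absorbance read at 570 nm. Viability given as % of vehicle, n = 3.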

[2] = target: T1, Bifunctional epoxide hydrolase 2 (Homo sapiens) (UniProt P34913); experiment: Inhibition of recombinant human sEH expressed in sf9 insect cells assessed as residual activity at 10 uM using PHOME as substrate preincubated for 15 mins followed by substrate addition and measured after 60 mins relative to control; conditions: time 75.0 min
T1 sequence (whole entry): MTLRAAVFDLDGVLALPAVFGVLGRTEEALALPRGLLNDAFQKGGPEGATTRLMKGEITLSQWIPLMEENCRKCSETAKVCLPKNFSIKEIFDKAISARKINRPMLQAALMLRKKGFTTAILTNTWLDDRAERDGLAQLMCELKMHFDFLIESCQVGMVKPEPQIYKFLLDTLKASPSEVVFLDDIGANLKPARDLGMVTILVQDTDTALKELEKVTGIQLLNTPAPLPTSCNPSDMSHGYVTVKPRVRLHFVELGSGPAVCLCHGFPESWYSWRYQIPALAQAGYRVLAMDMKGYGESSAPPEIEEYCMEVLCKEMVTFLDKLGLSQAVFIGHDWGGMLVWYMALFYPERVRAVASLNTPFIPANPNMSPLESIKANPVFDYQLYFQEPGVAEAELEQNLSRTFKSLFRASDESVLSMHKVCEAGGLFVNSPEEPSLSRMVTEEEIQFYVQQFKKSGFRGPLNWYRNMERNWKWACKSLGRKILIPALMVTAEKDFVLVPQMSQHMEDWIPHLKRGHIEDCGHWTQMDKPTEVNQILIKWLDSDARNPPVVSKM
Outline: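 Human recombinant sEH from baculovirus-infected Sf9 cells, affinity-purified. Diluted in 25 mM Tris pH 7 with 0.1 mg/mL BSA. Pre-incubated 15 min at room temperature with 10 µM compound or 0.1% DMSO. 50 µM PHOME added, run 60 min at room temperature, stopped with ZnSO4. Fluorescence read at ex 330 / em 465 nm.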

[3] = target: T2, Polyunsaturated fatty acid 5-lipoxygenase (Homo sapiens) (UniProt P09917); experiment: Inhibition of 5-LO (unknown origin) expressed in Escherichia coli BL21 assessed as residual activity at 10 uM by RP-HPLC method relative to control
T2 sequence (whole entry): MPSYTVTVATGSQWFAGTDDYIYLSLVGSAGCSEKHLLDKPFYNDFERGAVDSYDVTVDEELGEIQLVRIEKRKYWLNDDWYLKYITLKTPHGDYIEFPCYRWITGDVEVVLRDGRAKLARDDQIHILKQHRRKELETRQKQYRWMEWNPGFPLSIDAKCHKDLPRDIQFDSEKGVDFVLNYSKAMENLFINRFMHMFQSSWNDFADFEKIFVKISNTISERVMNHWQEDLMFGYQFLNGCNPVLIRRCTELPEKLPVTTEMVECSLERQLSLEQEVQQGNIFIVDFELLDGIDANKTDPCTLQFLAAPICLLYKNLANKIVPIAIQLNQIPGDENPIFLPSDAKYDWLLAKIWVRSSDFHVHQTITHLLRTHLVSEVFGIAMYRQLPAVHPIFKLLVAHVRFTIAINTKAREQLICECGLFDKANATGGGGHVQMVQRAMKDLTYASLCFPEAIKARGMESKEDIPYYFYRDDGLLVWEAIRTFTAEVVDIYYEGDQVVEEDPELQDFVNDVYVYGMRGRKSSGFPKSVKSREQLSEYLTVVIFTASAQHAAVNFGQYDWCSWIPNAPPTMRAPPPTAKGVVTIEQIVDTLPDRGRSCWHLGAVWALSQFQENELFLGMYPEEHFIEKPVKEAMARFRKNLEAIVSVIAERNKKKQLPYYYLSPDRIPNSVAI
Outline: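 Human recombinant 5-LO expressed in E. coli BL21 and purified on ATP-agarose. 0.5 µg enzyme in 1 mL PBS + 1 mM EDTA pre-incubated with compound or 0.1% DMSO for 10 min on ice. Reaction started with 20 µM AA and 2 mM CaCl2, run 10 min at 37 °C, stopped with ice-cold methanol. Products analysed; activity as % of control.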

[4] = target: T2, Polyunsaturated fatty acid 5-lipoxygenase (Homo sapiens); experiment: Inhibition of 5-LO in A23187/AA-stimulated human intact neutrophils assessed as reduction in LTB4/5-HETE formation by measuring residual activity at 10 uM measured after 20 mins by RP-HPLC method; type: tissue-based; conditions: Neutrophil
Outline: (§1)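 Human neutrophils at 5 × 10^6/mL in PBS with 0.1% glucose and 1 mM CaCl2. Pre-incubated with compound or 0.1% DMSO for 10 min at 37 °C. Stimulated with 2.5 µM A23187, with or without 20 µM AA, for 10 min at 37 °C. Stopped with cold methanol; PGB1 internal standard. LTB4, its trans isomers and 5-HETE quantified by SPE and RP-HPLC; % of control.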

[5] = system: Monocyte; experiment: Cytotoxicity against human monocyte cells assessed as cell viability at 10 uM measured after 24 hrs by MTT assay; type: cell-based
Outline: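 Human monocytes isolated from PBMC by adherence, 0.2 × 10^6 per well in buffer. Exposed to 10 µM compound or 0.5% DMSO for 24 h (37 °C, 5% CO2). MTT for 2 h, then SDS lysis (10%, pH 4.5) for 17 h. Absorbance read at 570 nm; viability as % of vehicle, n = 3.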

[6] = target: T3, Prostaglandin E synthase (Homo sapiens) (UniProt O14684); experiment: Inhibition of mPGES-1 obtained from IL-beta stimulated human A549 cells microsomes assessed as residual activity by measuring conversion of PGH2 to PGE2 at 10 uM by cell-free RP-HPLC method; conditions: Microsome
T3 sequence (whole entry): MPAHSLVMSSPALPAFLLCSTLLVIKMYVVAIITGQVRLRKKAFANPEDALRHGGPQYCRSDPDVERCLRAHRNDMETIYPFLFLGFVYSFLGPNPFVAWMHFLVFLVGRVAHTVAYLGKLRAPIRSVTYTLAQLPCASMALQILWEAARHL
Outline: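 Microsomes from A549 cells stimulated with IL-1β (1 ng/ml) for 48 h. Diluted in 0.1 M potassium phosphate pH 7.4 with 2.5 mM glutathione. Pre-incubated 15 min on ice with compound (single 10 µM, or 0.03–10 µM for the curve) or 1% DMSO. 20 µM PGH2 added for 1 min; stopped with FeCl3/citric acid containing 11β-PGE2 standard. PGE2 measured by SPE and RP-HPLC. n = 3.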

[7] = target: T2, Polyunsaturated fatty acid 5-lipoxygenase (Homo sapiens); experiment: Inhibition of 5-LO in A23187-stimulated human intact neutrophils assessed as reduction in LTB4/5-HETE formation by measuring residual activity at 10 uM measured after 20 mins by RP-HPLC method; type: tissue-based; conditions: Neutrophil; outline: as §1
[8] = target: Prostaglandin G/H synthase 1 (Ovis aries) (UniProt P05979); experiment: Inhibition of ovine COX-1 assessed as residual activity at 10 uM using arachidonic acid as substrate preincubated for 5 mins by RP-HPLC method relative to control; conditions: time 10.0 min
Prostaglandin G/H synthase 1 (Ovis aries), sequence (P05979 whole entry, looked up): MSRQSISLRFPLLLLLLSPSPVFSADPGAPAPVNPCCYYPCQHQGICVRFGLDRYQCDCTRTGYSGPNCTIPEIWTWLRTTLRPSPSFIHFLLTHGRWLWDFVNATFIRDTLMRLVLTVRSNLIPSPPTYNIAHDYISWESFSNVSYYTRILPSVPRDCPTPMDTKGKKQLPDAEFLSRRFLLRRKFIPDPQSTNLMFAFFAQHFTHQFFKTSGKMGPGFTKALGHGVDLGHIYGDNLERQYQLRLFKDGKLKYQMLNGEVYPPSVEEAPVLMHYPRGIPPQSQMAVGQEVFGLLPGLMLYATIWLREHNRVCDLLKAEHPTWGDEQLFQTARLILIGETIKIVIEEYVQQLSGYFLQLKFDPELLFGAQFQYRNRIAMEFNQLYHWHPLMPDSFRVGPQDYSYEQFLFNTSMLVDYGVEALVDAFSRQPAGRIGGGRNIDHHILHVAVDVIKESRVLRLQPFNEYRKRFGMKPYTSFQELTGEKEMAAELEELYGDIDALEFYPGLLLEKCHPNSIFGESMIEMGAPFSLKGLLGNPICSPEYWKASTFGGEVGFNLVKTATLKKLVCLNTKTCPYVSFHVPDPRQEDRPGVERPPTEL

| Activity [2] | Activity [3] | Activity [4] | Activity [6] | Activity [7] | Activity [8] | Compound | Activity [1] | Activity [5] |
| --- | --- | --- | --- | --- | --- | --- | --- | --- |
| > 50% | 10.3% | 18.5% | 25.4% | 1.7% | 34.7% | Oc1c(F)c(F)cc(-c2nc(-c3ccc(-c4ccsc4)cc3)no2)c1F | Non-Toxic | Non-Toxic |
| > 50% | 105% | 14.9% | 76.4% | 19.9% | 47.7% | Oc1cccc(CCc2nc(-c3ccc(-c4ccsc4)cc3)no2)c1 | Non-Toxic | Non-Toxic |
